Assay results taken from ChEMBL document CHEMBL2176880 (J Med Chem, 2012).
Activity calls are given as the source filed them.

Key:
Cytochrome P450 1A2 = target: T1, Cytochrome P450 1A2 (Homo sapiens, UniProt P05177); assay: Inhibition of CYP1A2; assay type: ADME
T1 sequence (P05177 whole entry): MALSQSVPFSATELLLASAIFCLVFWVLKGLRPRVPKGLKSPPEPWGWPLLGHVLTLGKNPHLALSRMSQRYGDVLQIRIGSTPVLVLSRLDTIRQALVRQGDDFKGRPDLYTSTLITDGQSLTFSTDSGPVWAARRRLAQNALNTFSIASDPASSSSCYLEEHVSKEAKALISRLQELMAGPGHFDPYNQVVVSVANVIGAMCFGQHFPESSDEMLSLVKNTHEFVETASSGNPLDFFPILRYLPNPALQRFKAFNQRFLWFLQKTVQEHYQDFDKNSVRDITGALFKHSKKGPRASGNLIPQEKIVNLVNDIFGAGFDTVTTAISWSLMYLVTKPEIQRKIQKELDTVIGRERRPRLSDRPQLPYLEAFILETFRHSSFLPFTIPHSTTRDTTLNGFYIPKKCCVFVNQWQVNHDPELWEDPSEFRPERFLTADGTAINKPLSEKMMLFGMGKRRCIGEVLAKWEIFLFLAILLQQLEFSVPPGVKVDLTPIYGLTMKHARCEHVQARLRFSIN

[1] = Tmax in dog rat at 1 mg/kg, iv or […], po; assay type: ADME, organism-based, Canis lupus familiaris; conditions: in vivo
Cavia porcellus = assay: Cardiotoxicity in anesthetized guinea pig assessed as proarrhythmic potency; assay type: toxicity, organism-based; conditions: in vivo
[2] = Half life in Sprague-Dawley rat at […], iv; assay type: ADME, organism-based; set-up: dose 2.5 mg/kg, route intravenous; conditions: in vivo
[3] = Half life in dog rat at 1 mg/kg, iv or […], po; assay type: ADME, organism-based, Canis lupus familiaris; conditions: in vivo
[4] = Tmax in Sprague-Dawley rat at […], iv or 10 mg/kg, po; assay type: ADME, organism-based; conditions: in vivo
Rattus norvegicus [5] = assay: Inhibition of REM sleep state in po dosed Sprague-Dawley rat sleep-wake EEG paradigm model; assay type: functional; conditions: read-out: MED
[6] = Clearance in Sprague-Dawley rat at […], iv; assay type: ADME, organism-based; set-up: dose 2.5 mg/kg, route intravenous; conditions: in vivo
Mus musculus [7] = assay: Antipsychotic activity in subcutaneously dosed NMRI mouse assessed as efficacy free concentration causing reversal of PCP-induced hyperlocomotion; assay type: functional
Rattus norvegicus [8] = assay: Inhibition of REM sleep state in Sprague-Dawley rat sleep-wake EEG paradigm model assessed as efficacy free concentration at 3 mg/kg, po; assay type: functional
[9] = Clearance in dog rat at 1 mg/kg, iv or […], po; assay type: ADME, organism-based, Canis lupus familiaris; conditions: in vivo
[10] = AUC (0 to infinity) in dog rat at 1 mg/kg, iv or […], po; assay type: ADME, organism-based, Canis lupus familiaris; conditions: plasma
Cytochrome P450 2C19 = Cytochrome P450 2C19 (Homo sapiens, UniProt P33261); assay: Inhibition of CYP2C19; assay type: ADME
Cytochrome P450 2C19, sequence (P33261 whole entry): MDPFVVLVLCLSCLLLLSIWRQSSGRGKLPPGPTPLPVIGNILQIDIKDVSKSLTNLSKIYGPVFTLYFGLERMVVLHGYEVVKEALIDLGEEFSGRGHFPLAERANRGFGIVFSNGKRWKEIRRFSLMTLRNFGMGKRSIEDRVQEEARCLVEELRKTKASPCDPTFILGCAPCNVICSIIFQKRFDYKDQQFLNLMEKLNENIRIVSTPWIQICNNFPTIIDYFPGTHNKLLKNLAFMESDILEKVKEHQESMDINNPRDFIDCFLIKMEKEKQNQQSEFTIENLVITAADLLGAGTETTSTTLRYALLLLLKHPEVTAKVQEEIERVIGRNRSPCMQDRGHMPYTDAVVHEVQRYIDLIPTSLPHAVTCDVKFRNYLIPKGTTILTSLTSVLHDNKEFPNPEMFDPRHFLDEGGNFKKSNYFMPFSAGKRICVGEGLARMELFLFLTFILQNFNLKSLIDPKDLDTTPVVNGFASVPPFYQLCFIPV

[11] = Cardiotoxicity assessed as proarrhythmic potency in rabbit Purkinje fibers; assay type: toxicity, tissue-based, Oryctolagus cuniculus, Purkinje fiber
TK6 [12] = assay: Genotoxicity in human TK6 cells in presence of rat liver S9 fraction up to 150 ug/ml; assay type: toxicity, cell-based
In short: (§1)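 In vitro micronucleus test in human lymphoblastoid TK6 cells, with or without metabolic activation by rat liver S9, tested up to 150 μg/mL.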

[13] = Lipophilicity, log P of the compound at pH 7; conditions: buffer
[14] = Drug metabolism in human liver microsomes at 5 uM after 15 mins; assay type: ADME, Microsome; conditions: read-out: Drug metabolism
In short: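 Compound at 5 μM incubated 15 min with human liver microsomes; read-out is % of compound metabolized. Values are the mean of at least two experiments.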

[15] = Drug metabolism in mouse liver microsomes at 5 uM after 15 mins; assay type: ADME, Microsome; conditions: read-out: Drug metabolism
[16] = Volume of distribution at steady state in Sprague-Dawley rat at […], iv or 10 mg/kg, po; assay type: ADME, organism-based; conditions: in vivo, read-out: Vdss
[17] = Protein binding in human plasma; assay type: ADME, cell-free; conditions: read-out: PPB (converted)
Cytochrome P450 2D6 = Cytochrome P450 2D6 (Homo sapiens, UniProt P10635); assay: Inhibition of CYP2D6; assay type: ADME
Cytochrome P450 2D6, sequence (P10635 whole entry): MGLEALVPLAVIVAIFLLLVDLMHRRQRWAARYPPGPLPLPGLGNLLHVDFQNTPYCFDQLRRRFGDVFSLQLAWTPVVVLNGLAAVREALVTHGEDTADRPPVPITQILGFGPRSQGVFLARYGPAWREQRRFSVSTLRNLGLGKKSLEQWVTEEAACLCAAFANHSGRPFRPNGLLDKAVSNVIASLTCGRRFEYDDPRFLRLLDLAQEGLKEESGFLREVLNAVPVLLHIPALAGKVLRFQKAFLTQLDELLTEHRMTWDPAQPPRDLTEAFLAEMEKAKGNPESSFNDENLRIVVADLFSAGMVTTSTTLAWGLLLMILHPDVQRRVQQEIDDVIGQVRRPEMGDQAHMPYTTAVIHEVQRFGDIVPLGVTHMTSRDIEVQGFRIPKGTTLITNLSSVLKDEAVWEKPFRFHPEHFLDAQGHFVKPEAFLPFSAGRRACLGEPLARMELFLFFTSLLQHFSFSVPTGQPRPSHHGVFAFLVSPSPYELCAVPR

[18] = Drug level in Swiss mouse brain at 10 mg/kg, sc administered as single dose measured 1 hr post dose; assay type: ADME, organism-based; set-up: dose 10 mg/kg, route subcutaneous; conditions: read-out: Drug uptake
In short: (§2)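 Swiss mice given a single 10 mg/kg sc dose at 1 mg/mL in 20% HP-β-CD + HCl solution, pH 4. Brain and plasma levels taken 1 h post dose. Values are geometric means of at least two runs.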

[19] = Oral bioavailability in Sprague-Dawley rat at 10 mg/kg; assay type: ADME, organism-based; conditions: in vivo
Cytochrome P450 2C9 = Cytochrome P450 2C9 (Homo sapiens, UniProt P11712); assay: Inhibition of CYP2C9; assay type: ADME
Cytochrome P450 2C9, sequence (P11712 whole entry, the tested form may be a part): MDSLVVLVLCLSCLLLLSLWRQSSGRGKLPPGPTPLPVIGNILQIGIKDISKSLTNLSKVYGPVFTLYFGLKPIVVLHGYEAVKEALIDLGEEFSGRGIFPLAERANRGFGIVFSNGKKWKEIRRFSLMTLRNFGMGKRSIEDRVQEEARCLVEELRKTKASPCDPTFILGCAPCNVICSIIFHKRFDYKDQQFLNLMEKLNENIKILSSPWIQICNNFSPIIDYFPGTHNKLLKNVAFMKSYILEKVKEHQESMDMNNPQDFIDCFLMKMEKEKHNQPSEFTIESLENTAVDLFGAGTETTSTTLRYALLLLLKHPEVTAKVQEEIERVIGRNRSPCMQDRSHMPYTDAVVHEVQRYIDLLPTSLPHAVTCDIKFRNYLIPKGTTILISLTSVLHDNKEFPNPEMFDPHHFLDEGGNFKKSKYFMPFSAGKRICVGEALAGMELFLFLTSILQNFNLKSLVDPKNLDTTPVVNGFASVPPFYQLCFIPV

Rattus norvegicus [20] = assay: Effect on sleep-wake stages in Sprague-Dawley rat sleep-wake EEG paradigm model assessed as induction of sleep fragmentation at 3 mg/kg, po; assay type: organism-based; set-up: dose 3 mg/kg, route oral; conditions: in vivo
In short: (§3)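 Male Sprague−Dawley rats (250−300 g) chronically implanted with EEG, EMG and EOG electrodes; n = 8 per group. A 20 h recording after oral saline was followed by a 20 h recording at the same circadian time after oral vehicle (20% CD + 2H2T) or compound (3 mg/kg), starting at 13:30 in the lights-on period. 2 s epochs scored into sleep−wake stages; REM onset latency and state transitions determined. Wilcoxon−Mann−Whitney tests against vehicle.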

Rattus norvegicus [21] = assay: Effect on sleep-wake stages in Sprague-Dawley rat sleep-wake EEG paradigm model at 3 mg/kg, po; assay type: ADME, organism-based; set-up: dose 3 mg/kg, route oral; conditions: in vivo; in short: as §3
[22] = Cmax in Sprague-Dawley rat at […], iv or 10 mg/kg, po; assay type: ADME, organism-based; conditions: in vivo
[23] = Oral bioavailability in dog rat at […]; assay type: ADME, organism-based, Canis lupus familiaris; conditions: in vivo
[24] = Plasma concentration in Swiss mouse at 10 mg/kg, sc administered as single dose measured 1 hr post dose; assay type: ADME, organism-based; set-up: dose 10 mg/kg, route subcutaneous; in short: as §2
MDR1 [25] = assay: Apparent permeability from apical to basolateral side in MDR1 expressing pig LLC-PK1 cells; assay type: ADME, cell-based, Sus scrofa
[26] = AUC (0 to infinity) in Sprague-Dawley rat at 10 mg/kg, po; assay type: ADME, organism-based; set-up: time infinity, dose 10 mg/kg, route oral; conditions: plasma
Salmonella typhimurium = assay: Mutagenicity in Salmonella typhimurium TA98 up to […]; assay type: toxicity, organism-based; conditions: salmonella enterica subsp. enterica serovar typhimurium
[27] = Protein binding in rat plasma; assay type: ADME, cell-free; conditions: read-out: PPB (converted)
Mus musculus [28] = assay: Antipsychotic activity in subcutaneously dosed NMRI mouse assessed as reversal of PCP-induced hyperlocomotion; assay type: functional
In short: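 Nonhabituated mice given vehicle or test compound sc, then immediately challenged with PCP (5.0 mg/kg, sc) or vehicle and placed singly in open fields for 30 min. Distance travelled measured by video tracking. Responder criterion: total distance < 5500 counts.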

Canis familiaris = assay: Cardiotoxicity in anesthetized dog assessed as proarrhythmic potency; assay type: toxicity, organism-based, Canis lupus familiaris; conditions: in vivo
[29] = Dissociation constant, pKa of the compound; assay type: physicochemical
Rattus norvegicus [30] = assay: Prolongation of REM sleep onset latency in Sprague-Dawley rat sleep-wake EEG paradigm model at 3 mg/kg, po; assay type: functional, organism-based; set-up: dose 3 mg/kg; in short: as §3
[31] = Cmax in dog rat at 1 mg/kg, iv or […], po; assay type: ADME, organism-based, Canis lupus familiaris; conditions: in vivo
Rattus norvegicus [32] = assay: Inhibition of REM sleep state in Sprague-Dawley rat sleep-wake EEG paradigm model at 3 mg/kg, po; assay type: functional, organism-based; set-up: dose 3 mg/kg; in short: as §3
TK6 [33] = assay: Genotoxicity in human TK6 cells in absence of rat liver S9 fraction up to 150 ug/ml; assay type: toxicity, cell-based; in short: as §1
[34] = Ratio of drug level in brain to plasma in Swiss mouse at 10 mg/kg, sc administered as single dose measured 1 hr post dose; assay type: ADME, organism-based; set-up: dose 10 mg/kg, route subcutaneous; conditions: read-out: BPR; in short: as §2
[35] = Volume of distribution at steady state in dog rat at 1 mg/kg, iv or […], po; assay type: ADME, organism-based, Canis lupus familiaris; conditions: in vivo, read-out: Vdss
Cytochrome P450 3A4 = Cytochrome P450 3A4 (Homo sapiens, UniProt P08684); assay: Inhibition of CYP3A4; assay type: ADME
Cytochrome P450 3A4, sequence (P08684 whole entry): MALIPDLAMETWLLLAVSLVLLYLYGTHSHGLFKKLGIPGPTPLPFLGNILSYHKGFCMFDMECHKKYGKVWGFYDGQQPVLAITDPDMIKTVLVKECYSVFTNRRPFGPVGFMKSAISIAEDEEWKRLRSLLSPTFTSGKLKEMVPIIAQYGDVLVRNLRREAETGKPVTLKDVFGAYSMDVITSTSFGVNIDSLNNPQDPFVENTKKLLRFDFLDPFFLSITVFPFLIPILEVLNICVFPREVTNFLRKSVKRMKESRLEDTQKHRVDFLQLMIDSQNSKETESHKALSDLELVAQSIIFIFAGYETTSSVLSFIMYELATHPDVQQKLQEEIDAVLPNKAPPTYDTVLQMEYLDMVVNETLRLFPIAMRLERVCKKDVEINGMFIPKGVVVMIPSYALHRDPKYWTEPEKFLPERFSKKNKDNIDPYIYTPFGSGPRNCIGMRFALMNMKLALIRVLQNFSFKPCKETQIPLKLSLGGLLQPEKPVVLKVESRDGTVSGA

MDR1 [36] = assay: Apparent permeability from basolateral to apical side in MDR1 expressing pig LLC-PK1 cells; assay type: ADME, cell-based, Sus scrofa

FC(F)(F)c1c(N2CCC(c3ccccc3)CC2)ccn2c(CC3CC3)nnc12
IC50 (Cytochrome P450 1A2): > 30 µM
Tmax [1]: 30 min
NOAEL (Cavia porcellus): 9000 ng/mL
half-life [2]: 162 min
half-life [3]: 48 min
Tmax [4]: 30 min
minimal effective dose (Rattus norvegicus [5]): 3 mg/kg
clearance [6]: 2.1 L/h/kg
INH (Mus musculus [7]): 2.6 ng/mL
INH (Rattus norvegicus [8]): 0.14 ng/mL
clearance [9]: 1.74 L/h/kg
AUC(0-inf) [10]: 0.531 µg·h/mL
IC50 (Cytochrome P450 2C19): 20 µM
NOAEL [11]: 0.075 µM
Activity (TK6 [12]): Non-toxic
logD [13]: 4.4
metabolised at […], 5 µM [14]: 23%
metabolised at […], 5 µM [15]: 25%
Vd [16]: 1.4 L/kg
fraction unbound [17]: 0.0018
IC50 (Cytochrome P450 2D6): > 30 µM
concentration at 1 h [18]: 0.849 µg/mL
bioavailability [19]: 36%
IC50 (Cytochrome P450 2C9): 11 µM
Activity (Rattus norvegicus [20]): Non-toxic
Activity (Rattus norvegicus [21]): Non-toxic
Cmax [22]: 0.482 µg/mL
bioavailability [23]: 18%
concentration at 1 h [24]: 0.671 µg/mL
Papp A→B (MDR1 [25]): 120 nm/s
AUC(0-inf) [26]: 1.8 µg·h/mL
Activity (Salmonella typhimurium): Non-toxic
fraction unbound [27]: 0.0035
Activity (Mus musculus [28]): Dose-dependent effect
ED50 (Mus musculus [28]; sc): 5.4 mg/kg
NOAEL (Canis familiaris): 6625 ng/mL
pKa [29]: 4.1
Activity (Rattus norvegicus [30]): Active
Cmax [31]: 0.218 µg/mL
inhibition (Rattus norvegicus [32]): Active
Activity (TK6 [33]): Non-toxic
Kp at 1 h [34]: 1.4
Vd [35]: 1.3 L/kg
IC50 (Cytochrome P450 3A4): > 30 µM
Papp B→A (MDR1 [36]): 60 nm/s
